This note sets out measurements from ChEMBL document CHEMBL1139365, “Inhibition of MDR1 activity in vitro by a novel class of diltiazem analogues: toward new candidates” (J Med Chem, 2009).

The source made the active and inactive calls. The rule behind the calls is not given here.

Assay [1] has as its system A2780. In words: Antiproliferative activity against human A2780 cells at 13.1 uM after 3 days by MTT assay. The note with it: A2780, 72 h. It is filed as functional.
Assay [2] has as its system A2780. As to the kind of experiment: Antiproliferative activity against human A2780 cells after 3 days by MTT assay. Format: functional, cell-based. The note with it: for IC50: Homo sapiens, A2780, 72 h. An outline of the steps: (§1)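 Cells plated 6–8 h in 96-well plates. Compound alone, in duplicate at ≥5 concentrations (3-fold serial dilutions, top 100 μM), with final DMSO […] after predilution in FCS. After 3 days, MTT 4 h at 37 °C, formazan dissolved in DMSO, A540. IC50 taken from single dose–response curves; 3–4 experiments. A2780/DX3 kept doxorubicin-free 2–3 days beforehand.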

A short description of assay [3]: Antiproliferative activity against human A2780/DX3 cells after 3 days by MTT assay. Format: functional, cell-based. The conditions noted are these: for IC50: Homo sapiens, A2780/DX3, 72 h. Summed up:
as §1

Assay [4] concerns A2780 ADR. As to the kind of experiment: Reversal of P-gp 170-mediated multidrug resistance in human A2780/DX3 cells assessed as increase in intracellular doxorubicin accumulation at 5 times IC5 pretreated for 2 hrs before doxorubicin administration measured after 2 hrs by flow cytometry. Format: cell-based. Summed up:
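A2780/DX3 cells (kept in 0.1 μM doxorubicin, drug withdrawn 2–3 days before use) seeded in flasks, grown 24 h to 75–85% confluence. Modulator given at five times the 5%-growth-inhibition concentration for 2 h, then 10 μM doxorubicin for 2 h more. Cells trypsinized, fixed in 3.7% paraformaldehyde/2% sucrose in PBS. Flow cytometry, 488 nm excitation, 575 nm bandpass. Read-out is MFI, with % increase taken from the MFI ratio to doxorubicin alone.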

The nature of assay [5]: Antiproliferative activity against human A2780/DX3 cells at 3.0 uM after 3 days by MTT assay. Format: functional. The note with it: A2780/DX3, 72 h.
In assay [6] the test system is A2780. As to the kind of experiment: Ratio of IC50 for human A2780/DX3 cells to IC50 for human A2780 cells assessed as mean resistance index. Format: functional. An outline of the steps: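 Doxorubicin alone tested by 3-day MTT assay in both lines (absorbance at 540 nm). IC50 from dose–response curves. Index is the mean IC50 in resistant cells divided by the mean IC50 in sensitive cells.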

The test system of assay [7] is A2780 ADR. As to the kind of experiment: Reversal of P-gp 170-mediated multidrug resistance in human A2780/DX3 cells assessed as increase in intracellular doxorubicin accumulation at 5 times IC5 pretreated for 2 hrs before doxorubicin administration measured after 2 hrs by epifluorescent microscopic analysis. It is filed as cell-based. Summed up:
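A2780/DX3 cells on chamber slides at 75–85% confluence, pretreated 2 h with compound at five times the concentration giving 5% growth inhibition. Doxorubicin 10 μM then added for 2 h. Cells washed in cold PBS, fixed in 3.7% paraformaldehyde/2% sucrose, mounted and imaged by epifluorescence at 20X. Untreated and compound-only controls included.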

Assay [8] deals with A2780. As to the kind of experiment: Antiproliferative activity against human A2780 cells at 5.3 uM after 3 days by MTT assay. It is filed as functional. The conditions noted are these: A2780, 72 h.
In assay [9] the test system is A2780 ADR. As to the kind of experiment: Reversal of P-gp 170-mediated multidrug resistance in human A2780/DX3 cells assessed as reduction in doxorubicin IC50 at IC5 pretreated for 6 hrs before doxorubicin administration measured after 3 days by MTT assay. Also noted: scale not given: the % may be the effect or the level left. It is filed as cell-based. An outline of the steps:
(§2)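 A2780/DX3 cells went into medium holding the modulator at its MTT-derived 0% or 5% growth-inhibition concentration. Doxorubicin (30–0.048 μM serial dilutions, modulator kept constant) was added 6 h later. MTT (2 mg/mL) was added after 3 days for 4 h at 37 °C, formazan dissolved in DMSO, A540 read. IC50 came from dose–response curves, repeated 4–6 times. % reduction is versus doxorubicin alone in the same experiment. Kruskal–Wallis/Mann–Whitney tests.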

Assay [10] relates to A2780 ADR. As to the kind of experiment: Reversal of P-gp 170-mediated multidrug resistance in human A2780/DX3 cells assessed as reduction in doxorubicin IC50 at IC0 pretreated for 6 hrs before doxorubicin administration measured after 3 days by MTT assay. It is filed as cell-based. Also noted: scale not given: the % may be the effect or the level left. Summed up:
as §2

Assay [11] is described as follows: Antiproliferative activity against human A2780/DX3 cells at 1.9 uM after 3 days by MTT assay. Format: functional. The conditions noted are these: A2780/DX3, 72 h.
Assay [12] has as its system A2780. In words: Antiproliferative activity against human A2780 cells at 2.22 uM after 3 days by MTT assay. It is filed as functional. The note with it: A2780, 72 h.
Assay [13] in a line: Antiproliferative activity against human A2780/DX3 cells at 2.40 uM after 3 days by MTT assay. The note with it: A2780/DX3, 72 h. Format: functional.
Assay [14] relates to A2780. In words: Antiproliferative activity against human A2780 cells at 9.4 uM after 3 days by MTT assay. The conditions noted are these: A2780, 72 h. Format: functional.
Assay [15] in a line: Antiproliferative activity against human A2780/DX3 cells at 4.2 uM after 3 days by MTT assay. Format: functional. The conditions noted are these: A2780/DX3, 72 h.
Assay [16] can be described thus: Down regulation of P-gp 170 expression in human A2780/DX3 cells after 72 hrs by flow cytometry. It is filed as functional, cell-based. Summed up:
(§3)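 Cells exposed 72 h to compound at concentrations giving 5% or 0% growth inhibition. Then washed in PBS/2% FCS; 2.5 × 10^5 cells stained at 4 °C with anti-Pgp MM4.17 monoclonal, then FITC goat anti-mouse IgG, and analysed by flow cytometry.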

The subject of assay [17] is A2780. In words: Down regulation of P-gp 170 expression in human A2780 cells after 72 hrs by flow cytometry. Format: functional, cell-based. Summed up:
as §3

Assay [18] relates to A2780. In words: Antiproliferative activity against human A2780 cells at 0.20 uM after 3 days by MTT assay. It is filed as functional. The conditions noted are these: A2780, 72 h.
A short description of assay [19]: Antiproliferative activity against human A2780/DX3 cells at 15.6 uM after 3 days by MTT assay. Format: functional. The note with it: A2780/DX3, 72 h.
The test system of assay [20] is A2780. As to the kind of experiment: Antiproliferative activity against human A2780 cells at 1.5 uM after 3 days by MTT assay. It is filed as functional. The note with it: A2780, 72 h.
The nature of assay [21]: Blockade of L-type calcium channel.
Assay [22] in a line: Antiproliferative activity against human A2780/DX3 cells at 1.0 uM after 3 days by MTT assay. Format: functional. The note with it: A2780/DX3, 72 h.

Compound `COC1(c2ccc(Cl)cc2)SC=C(C)n2c1noc2=O` (centres undefined) yielded an inhibition at 13.1 µM in the assay with A2780 [1] of 0%. In the assay on A2780 [2], this compound registered an IC5 of 28.4 µM and an IC50 of 166 µM. In assay [3], this compound came in with an IC5 of 11.7 µM and an IC50 of 113 µM. Besides, in the assay with A2780 ADR [4], the Activity is less than 48%. Further, the inhibition at 3 µM in [5] came out at 0%.

On to `COc1cccc2c1C(=O)c1c(O)c3c(c(O)c1C2=O)C[C@@](O)(C(=O)CO)C[C@@H]3O[C@H]1C[C@H](N)[C@H](O)[C@H](C)O1` [DOXORUBICIN], for which the IC50 in the assay with A2780 [2] was found to be 0.02 µM; in [3], 2.21 µM. For the same compound, the “Ratio IC50” value in the assay on A2780 [6] was 93. Moreover, in the assay on A2780 ADR [7], the Activity_index entry was “Active”.

In the assay on A2780 [8], `CC1=CSC(O)(c2cccc(C(F)(F)F)c2)c2noc(=O)n21` (centres undefined) displayed an inhibition at 5.3 µM of 0%. In addition, the IC5 in the assay on A2780 [2] was 18.3 µM; in assay [3], 12.6 µM. The IC50 with A2780 [2] is 60 µM; in [3], 71 µM. The Activity in the assay with A2780 ADR [9] was -4%; in the assay with A2780 ADR [10], -22%; in the assay with A2780 ADR [4] it was less than 48%. In assay [11], the inhibition at 1.9 µM came out at 0%.

Turning to `CCCCCCCCCCCCCCCCCCOC1(c2ccc(Cl)cc2)SC=C(C)n2c1noc2=O` (centres undefined), the results for the IC5 (in the assay on A2780 [2]; in assay [3]) were 4.74 µM and 6.74 µM, respectively. Further, the IC50 (with A2780 [2]; in assay [3]) was more than 100 µM each time. The Activity in the assay with A2780 ADR [9] is -20%; in the assay on A2780 ADR [10], -24%; in the assay on A2780 ADR [4], less than 48%. The compound also displayed an inhibition at 2.22 µM in the assay with A2780 [12] of 0%. Further, testing at 2.4 µM in assay [13] gave an inhibition of 0%.

`COC1(c2ccc(Br)cc2)SC=C(C)n2c1noc2=O` (centres undefined) registered an inhibition at 9.4 µM in the assay on A2780 [14] of 0%. The values for the IC5 (in the assay with A2780 [2]; in assay [3]) were 21.6 µM and 8.9 µM, respectively. Besides, the IC50 in the assay with A2780 [2] was 148 µM; in assay [3] it was more than 100 µM. In addition, the Activity with A2780 ADR [9] is -9%; with A2780 ADR [10], -9%; in the assay with A2780 ADR [4], less than 48%. The compound also had an inhibition at 4.2 µM in assay [15] of 0%.

For `CCCCCOC1(c2ccc(Br)cc2)SC=C(C)n2c1noc2=O` (centres undefined), the IC5 is 2.6 µM with A2780 [2] and 41.8 µM in assay [3]. For the same compound, the IC50 in the assay with A2780 [2] is 108 µM; in assay [3], more than 100 µM. In addition, the Activity was -43% in the assay with A2780 ADR [9], -31% in the assay with A2780 ADR [10] and 52% with A2780 ADR [4]. Moreover, the outcome (in [16]; with A2780 [17]) was inactive. Besides, the inhibition at 0.2 µM in the assay with A2780 [18] came out at 0%. In [19], this compound returned an inhibition at 15.6 µM of 0%.

In the assay on A2780 [20], `CCOC1(c2ccc(Br)cc2)SC=C(C)n2c1noc2=O` (centres undefined) gave an inhibition at 1.5 µM of 0%. Also, the EC50 in [21] is 0.04 µM. Besides, the values for the IC5 (with A2780 [2]; in [3]) were 3.3 µM and 7.8 µM, respectively. In addition, the IC50 (in the assay on A2780 [2]; in assay [3]) was more than 100 µM in each case. In addition, the Activity in the assay on A2780 ADR [9] was -8%; in the assay on A2780 ADR [10] it was 6%; with A2780 ADR [4] it was less than 48%. In assay [22], this compound had an inhibition at 1 µM of 0%.
